We go through 15 molecules from publication PMC6217654 (ACS Omega, 2018).

The test system of data set [1] is reserpine-induced hypothermia mice. The experiment in a line: Antagonistic effect on reserpine-induced hypothermia in mice. To be noted: p.o.; for CNS effect (reserpine-induced hypothermia), in words, SAR comparison: mice, data not shown or compared with 64. Format: in vivo. The method, boiled down:
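Male ddY mice (bought at 6 weeks, 1-week quarantine, ~25 °C). Reserpine 3 mg/kg s.c.; mice with rectal temperature ≤30 °C about 18 h later were used. Test compound in saline p.o. at 5 μmol/kg, TRH at 50 μmol/kg, saline controls. Rectal temperature by thermistor before and up to 7 h post-dose. Trapezoidal AUC0–7h, with saline AUC subtracted. Mean ± SD, ≥3 animals.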

Another data set in a line: Free fraction ratio. Type of data set: in vitro ADME, rat. The note with it: in vitro.
The nature of data set [2]: PK of TRH mimetics in rat, cassette dosing i.v. and p.o. Format: in vivo. The note with it: for MRT / Vd / clearance / half-life: male, Sprague-Dawley, plasma, iv, 1 umol/kg; for BA: oral 2 μmol/kg vs i.v. 1 μmol/kg. Put shortly: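 Cassette dosing in rats (n = 2, 302–364 g). p.o.: 2 μmol/5 mL/kg in DMSO/0.5% methylcellulose 1/4. i.v.: 1 μmol/1 mL/kg in DMSO/propylene glycol 1/1. Heparinized jugular blood; plasma precipitated with methanol/acetonitrile 1/1; LC/MS/MS, ESI positive. t1/2 from terminal phase; MRT by linear trapezoid with monoexponential extrapolation; BA = dose-normalized po/iv AUC ratio. Mean of two animals.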

A short description of data set [3]: PK of TRH and 79 after oral administration to fasted conscious rats. Type of data set: in vivo, rat. The note with it: male, Wistar, rat, plasma, po, 40 mg/kg. Put shortly: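 Male Wistar rats (10–11 weeks, 230–274 g, n ≥ 4), fasted from the evening before dosing to the 12 h sample. Jugular cannula placed under isoflurane 2–3 days before. Single p.o. dose of 40 mg/4 mL/kg in saline. Heparinized blood (~0.3 mL) drawn via cannula; plasma deproteinized with methanol; HPLC with UV absorbance detection. Cmax, Tmax, AUC0–8h given as mean ± SD.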

Data set [4] has as its system rats with Ara-C-induced cerebellar damage. Nature of the data set: Ara-C-induced cerebellar ataxia in rats, open field fall index. Type of data set: in vivo, rat.
In a further data set the target is human TRH-R. The note with it: read-out: Ki for human TRH-R; in vitro binding, reported previously; cited from earlier work.
The conditions of data set [5]: cited from earlier work.

Peptide text beside a SMILES is read from it. Bounds are passed on as bounds.

As for `C[C@H]1OC(=O)N[C@@H]1C(=O)N[C@@H](Cc1cscn1)C(=O)N1CSC[C@H]1C(N)=O` [Compound 63, 3-{N-[(4S,5R)-(5-Methyl-2-oxooxazolidine-4-yl)carbonyl]-3-(thiazol-4-yl)-L-alanyl}-(4R)-4-thiazolidinecarboxamide], in data set [1], the “CNS effect (reserpine-induced hypothermia), in words, SAR comparison” value (“CNS effect” for short) is recorded as “less than that of 64”.
Same read-out and setting: to `C[C@@H]1OC(=O)N[C@@H]1C(=O)N[C@@H](Cc1cscn1)C(=O)N1CCC[C@H]1C(=O)OCc1ccccc1` [Compound 74, {[(4S,5S)-5-Methyl-2-oxooxazolidine-4-carbonyl]-3-(thiazol-4-yl)-L-alanyl}-L-proline Benzyl Ester] belongs “less than that of 64”.
Consider `C[C@@H]1OC(=O)N[C@@H]1C(=O)N[C@@H](Cc1cscn1)C(=O)N1CCC[C@H]1C#N` [Compound 69, 1-{N-[(4S,5S)-(5-Methyl-2-oxooxazolidine-4-yl)carbonyl]-3-(thiazol-4-yl)-L-alanyl}-(2S)-2-cyanopyrrolidine], for which, in the data set “Free fraction ratio”, the “fu: free fraction ratio in serum” value is greater than 99%. In data set [2], this molecule had an MRT of 14.6 min, a Vd of 0.25 L/kg, a clearance of 17.4 mL/min/kg and a half-life of 26.2 min.
For `NC(=O)[C@@H]1CSCN1C(=O)[C@H](Cc1cscn1)NC(=O)[C@@H]1CCC(=O)N1` [Compound 57, 3-{N-L-Pyroglutamyl-[3-(thiazol-4-yl)-L-alanyl]}-(4R)-4-thiazolidinecarboxamide] (HELM PEPTIDE1{[Glp].[O=C([C@H](Cc1cscn1)N[*:1])[*:2]].[O=C([C@@H]1CSCN1[*:1])[*:2]].[am]}$$$$V2.0), the “CNS effect” value in data set [1] is “less than that of 64”.
`C[C@@H]1OC(=O)N[C@@H]1C(=O)N[C@@H](Cc1cncs1)C(=O)N1CCC[C@H]1C` [Compound 71, 1-{N-[(4S,5S)-(5-Methyl-2-oxooxazolidine-4-yl)carbonyl]-3-(thiazol-5-yl)-L-alanyl}-(2R)-2-methylpyrrolidine]: in data set [1], the “CNS effect” value is “less than that of 64”.
Consider `C[C@H]1OC(=O)N(C)[C@@H]1C(=O)N[C@@H](Cc1cscn1)C(=O)N1CCC[C@H]1C(N)=O` [Compound 60, {[(4S,5R)-3,5-Dimethyl-2-oxooxazolidine-4-carbonyl]-3-(thiazol-4-yl)-L-alanyl}-L-prolinamide], for which the “CNS effect” value in data set [1] is “decreased the CNS effects”.
`C[C@@H]1OC(=O)N[C@@H]1C(=O)N[C@@H](Cc1cscn1)C(=O)N1CCC[C@H]1C(N)=O` [Compound 64, {[(4S,5S)-(5-Methyl-2-oxooxazolidine-4-yl)carbonyl]-3-(thiazol-4-yl)-L-alanyl}-L-prolinamide]: the “fu: free fraction ratio in serum” value in the data set “Free fraction ratio” is greater than 99%. Further, in data set [2], the mean residence time MRT is 14.3 min, the Vd was found to be 0.19 L/kg, the clearance is 13 mL/min/kg and the half-life came out at 13.5 min. In addition, the BA in data set [2] is 1.1%.
Consider `C[C@H]1OC(=O)N(Cc2ccccc2)[C@@H]1C(=O)N[C@@H](Cc1cscn1)C(=O)N1CCC[C@H]1C(N)=O` [Compound 61, {[(4S,5R)-3-Benzyl-5-Methyl-2-oxooxazolidine-4-carbonyl]-3-(thiazol-4-yl)-L-alanyl}-L-prolinamide], for which the “CNS effect” value in data set [1] is “decreased the CNS effects”.
With `C[C@@H]1OC(=O)N[C@@H]1C(=O)N[C@@H](Cc1c[nH]cn1)C(=O)N1CCC[C@H]1C` [Compound 72, 1-{N-[(4S,5S)-(5-Methyl-2-oxooxazolidine-4-yl)carbonyl]-L-histidyl}-(2R)-2-methylpyrrolidine], in data set [1], the “CNS effect” value is “less than that of 64”.
Consider `NC(=O)[C@@H]1CCCN1C(=O)[C@H](Cc1cscn1)NC(=O)[C@@H]1COC(=O)N1` [Compound 58, {[(4S)-(2-Oxooxazolidine-4-yl)carbonyl]-3-(thiazol-4-yl)-L-alanyl}-L-prolinamide], for which the “CNS effect” value in data set [1] is listed as “maintained”.
Same read-out and setting: to `NC(=O)[C@@H]1CCCN1C(=O)[C@H](Cc1cncs1)NC(=O)[C@@H]1CCC(=O)N1` [Compound 56, L-Pyroglutamyl-[3-(thiazol-5-yl)-L-alanyl]-L-prolinamide] belongs “less than that of 64”; to `C[C@H]1OC(=O)N[C@@H]1C(=O)N[C@@H](Cc1cncs1)C(=O)N1CCC[C@H]1C(N)=O` [Compound 62], “less than that of 64”.
In the case of `C[C@@H]1OC(=O)N[C@@H]1C(=O)N[C@@H](Cc1cscn1)C(=O)N1CCC[C@H]1C` [Compound 70, 1-{N-[(4S,5S)-(5-Methyl-2-oxooxazolidine-4-yl)carbonyl]-3-(thiazol-4-yl)-L-alanyl}-(2R)-2-methylpyrrolidine], in “Free fraction ratio”, the “fu: free fraction ratio in serum” value is listed as greater than 99%. Moreover, in data set [2], the MRT was 19.1 min, the Vd is 0.58 L/kg, the clearance worked out at 30.6 mL/min/kg and the half-life was determined as 21.6 min. Also, in data set [2], the BA was 4.7%.
For the molecule `NC(=O)[C@@H]1CCCN1C(=O)[C@H](Cc1cnc[nH]1)NC(=O)[C@@H]1CCC(=O)N1` [TRH, L-pGlu–L-His–L-Pro-NH2, reference compound], the “rectal temperature compared with saline levels” value in data set [1] (79 5 μmol/kg from 2 to 7 h, TRH 50 μmol/kg from 0 to 7 h) is reported as “almost the same low rectal temperature profiles as the saline levels”. The “rectal temperature ΔAUC0–7h = AUC0–7h(compounds) – AUC0–7h(saline)” value in data set [1] (reserpine-induced hypothermia mice, TRH 50 μmol/kg, 79 5 μmol/kg) was “–4.0 ± 3.3 °C·h”. Moreover, the “rectal temperature AUC0–7h” value in data set [1] (reserpine-induced hypothermia mice, TRH 50 μmol/kg, 79 5 μmol/kg, mean ± SD) worked out at 201.4 ± 3.3 °C·h. In data set [3], the AUC(0-t) was 68 ± 72 ng·h/mL, the highest concentration (Cmax) amounted to 50 ± 39 ng/mL and the Tmax worked out at 45 ± 17.4 min. In data set [2], the mean residence time (MRT) is 3.7 min, the Vd stood at 0.33 L/kg, the clearance was 89.2 mL/min/kg and the half-life came to 3 min. The fall index in data set [4] (10 mg/kg i.v. once, 30 min post-dose, mean ± SE, vehicle 2.06 ± 0.09) turned out to be 1.05 ± 0.22. In data set [4] (30 mg/kg i.v. once, 30 min post-dose, mean ± SE, vehicle 2.06 ± 0.09), this molecule gave a fall index of 0.87 ± 0.17. For the same molecule, the fall index entry in data set [4] (TRH 30, 100 and 300 mg/kg p.o. once daily for 7 days) is recorded as “no significant decrease”. At human TRH-R, the Ki was 128 nM. Also, in data set [5], the “t1/2 of degradation by the brain homogenate” value was 7.9 min.
Regarding `C[C@@H]1OC(=O)N[C@@H]1C(=O)N[C@@H](Cc1cscn1)C(=O)N1CSC[C@H]1C(N)=O` [Compound 68, 3-{N-[(4S,5S)-(5-Methyl-2-oxooxazolidine-4-yl)carbonyl]-3-(thiazol-4-yl)-L-alanyl}-(4R)-4-thiazolidinecarboxamide], the “fu: free fraction ratio in serum” value in “Free fraction ratio” is greater than 99%. In data set [2], this molecule showed an MRT of 11 min, a Vd of 0.16 L/kg, a clearance of 14.2 mL/min/kg and a half-life of 9.8 min.

By MRT is commonly meant a mean duration of stay, worked out from the concentration-time curve. The half-life is how long it takes for the measured level to halve. Low readings indicate fast loss, high ones slow loss. As usually defined, the AUC(0-t) is the area under the concentration-time curve up to a stated or last time point. Low readings indicate low exposure, high ones high exposure. As usually defined, the Cmax is the peak of the concentration-time curve. The Tmax is the time at which the peak concentration occurs. Usually Ki stands for the dissociation constant of the complex between target and ligand, obtained from inhibition or displacement.
